Screens: PubChem, Broad Institute
SR-BI DiI-HDL act – activators of SR-BI mediated HDL lipid uptake | AID 504775 | CHO ldlA[mSR-BI] cells, DiI-HDL uptake fluorescence, 3 h; 100 = double the neutral-control signal | 320,000 tested, 0.096% active | activation, % at 12.5 µM;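 active = mean replicate activation of at least 60% and every replicate at or above 60%; inconclusive = mean or all-replicate condition met, but not both; inactive = mean below 60% and not all replicates reaching 60%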;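 note: 0% = median plate neutral-control signal and 100% = twice that signal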
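Material: SR-BI-overexpressing, LDLR-lacking CHO cells; schedule: compound exposure 3 h, 37 °C; reagent: DiI-labelled HDL at 10 µg/mL final; technique: bottom-read fluorescence, 550/595 nm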
GSK3beta inhib – inhibitors of human GSK3beta kinase; P49841; GST-GSK3beta kinase, ADP-Glo luminescence, 60 min; stronger effect = lower value; activity score (negative = inhibition), % at 10 µM; 300,000 tested, 0.038% active; AID 2097;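 active = more than half of replicate wells score below -50%, meaning over 50% inhibition versus plate controls; inconclusive = some replicates but at most half score below -50%; inactive = no replicate scores below -50%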;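 note: 0% = median DMSO wells and -100% = median GW8510 positive control wells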
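test system = GST-tagged human GSK3beta kinase, cell-free | reagent = 25 µM ATP with peptide substrate | dosing = one dose of 10 µM per compound | schedule = 60 min reaction, RT | detection = luminescent ADP-Glo measurement of ADP formed | control set = DMSO neutral wells and GW8510 at 20 µM as positive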
CDK5 p35 inh – inhibitors of human CDK5/p35 kinase | Q00535+Q15078 | Recombinant CDK5/p35, ADP-Glo luminescence, 60 min | inhibition, % at 10 µM | 330,000 tested, 0.01% active | AID 488839;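 active = highest replicate inhibition of at least 50% and at least 75% of replicates reaching 50%; inconclusive = only one of the two criteria met; inactive = both criteria failed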;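 note: plate controls were DMSO neutral control for no effect and GW8510 at 10 µM for full effect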
Target sequence (Q00535 whole entry, looked up): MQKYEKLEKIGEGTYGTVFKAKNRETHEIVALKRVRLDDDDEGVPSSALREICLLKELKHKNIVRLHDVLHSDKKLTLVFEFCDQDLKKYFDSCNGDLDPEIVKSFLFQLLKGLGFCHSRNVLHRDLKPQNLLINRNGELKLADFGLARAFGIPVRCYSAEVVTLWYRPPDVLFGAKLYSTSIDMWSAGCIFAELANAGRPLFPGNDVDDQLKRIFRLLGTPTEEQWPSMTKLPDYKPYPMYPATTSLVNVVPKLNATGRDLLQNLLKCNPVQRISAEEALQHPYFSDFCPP
Target sequence (Q15078 whole entry, looked up): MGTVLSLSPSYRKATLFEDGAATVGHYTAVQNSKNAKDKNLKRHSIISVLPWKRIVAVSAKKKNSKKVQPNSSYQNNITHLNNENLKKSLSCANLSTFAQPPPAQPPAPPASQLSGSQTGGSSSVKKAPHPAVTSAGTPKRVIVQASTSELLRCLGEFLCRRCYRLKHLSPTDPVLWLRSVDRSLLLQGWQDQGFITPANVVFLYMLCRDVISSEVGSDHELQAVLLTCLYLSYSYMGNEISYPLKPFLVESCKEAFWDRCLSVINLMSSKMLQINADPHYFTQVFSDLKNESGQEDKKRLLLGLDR
SR-BI HDL uptake – blocks mouse SR-BI lipid uptake from DiI-HDL. inhibition, % at 12.5 µM. ldlA[mSR-BI] CHO cells, DiI-HDL uptake fluorescence, 3 h. Q61009. 320,000 tested, 0.96% active;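 active = mean replicate inhibition of at least 70% and a set share of replicates each scoring 70 or more; inconclusive = meets just one of the two criteria; inactive = fails both criteria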;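 note: 0% = median of neutral control wells and 100% = median of positive control wells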
GSK3 alpha inh – inhibitors of human GSK-3 alpha kinase. P49840. ADP-Glo luminescence, 60 min. inhibition, % at 10 µM. 320,000 tested, 0.1% active;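 active = more than half of replicates show inhibition above 20%; inconclusive = some but at most half of replicates above 20% inhibition; inactive = no replicate shows inhibition above 20%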;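 note: GST-tagged GSK-3 alpha with peptide substrate and 25 µM ATP; 0% = DMSO neutral wells and 100% = GW8510 positive control wells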
DiI quencher – counter-screen for SR-BI lipid transfer inhibitors: DiI fluorescence quenchers | shares compounds with SR-BI HDL uptake | cell-free DiI-HDL fluorescence quenching, 30 min | AC50, µM (top dose mostly 35 µM), inactives show at the highest dose activity change, negative = quenching | 470 tested, 20% active;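 active = quenching, a falling signal, with AC50 below a set limit tied to the top valid dose, actives reach about 32 µM in these data; inconclusive = no clear call, values can overlap the other calls; inactive = rising signal, and the rest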
Starred values were filed as active, the others as inactive; i = inactive; ? = inconclusive; . = no result shown. This is a sample that favours compounds with a hit; in the whole collection about 1.1% have one here.

SMILES	SR-BI DiI-HDL act	GSK3beta inhib	CDK5 p35 inh	SR-BI HDL uptake	GSK3 alpha inh	DiI quencher
Cc1cc2oc(=O)cc(-c3ccccc3)c2c(C)c1-c1ccc(C(F)(F)F)cc1	-74	.	5	?	.	-4%
CC(OC(=O)c1cccc(NS(C)(=O)=O)c1)C(=O)Nc1ccc(N2CCOCC2)cc1 (configuration not stated)	-78	-5	1	78*	-2	-20%
COc1cc(NC(=O)C2CSC3(C)CCC(=O)N23)c(OC)cc1Cl (configuration not stated)	-25	-1	0	25	-3	.
Cc1cc2cc3c(cc2nc1SCC(=O)OC(C)C)OCCO3	-47	-23	0	47	-1	.
CCN(C[C@H]1N[C@@](CC)(C(=O)OC)[C@H]2C(=O)N(C)C(=O)[C@@H]12)S(=O)(=O)c1ccc(OC(F)(F)F)cc1	2	.	10	-2	-2	.
O=C1CN(C(=O)c2ccc(Cl)c([N+](=O)[O-])c2)c2ccccc2N1	-19	-1	0	19	0	.
COc1ccc(-c2nc(CN3CCN(c4ncnc5ccccc45)CC3)c(C)o2)c(OC)c1	-72	-2	0	72*	-2	-1%
CNc1nc(-c2ccc3c(c2)CCN3C(=O)c2ccc(F)cc2)cs1	-40	.	0	40	.	-16%
O=C(CSc1cn(CCNC(=O)c2cccs2)c2ccccc12)NCC1CCCO1 (configuration not stated)	-3	-4	1	3	0	-3%
CC(=O)Nc1ccc(NC(=O)C2CCN(C(=O)C3CC(=O)N(c4ccc(C)cc4)C3)CC2)cc1 (configuration not stated)	-18	0	-2	18	0	.
COCc1cc(=O)oc2cc(NC(=O)c3ccc(C(C)(C)C)cc3)ccc12	-71	0	1	?	1	3%
COc1ccc(CCNC(=O)CSCC(=O)Nc2cc(S(C)(=O)=O)ccc2Cl)cc1	.	.	-1	51	-5	.
O=C(c1ccc(S(=O)(=O)N2CCCCC2)cc1)N1CCCc2ccccc21	-39	2	-3	39	2	.
CN(Cc1ccc(OC(F)F)cc1)C(=O)c1ccccc1Sc1ccccc1C#N	-85	3	-2	85*	2	-4%
O=C(NCc1ccccc1Cl)C1CCN(C(=O)c2sccc2-n2cccc2)CC1	-73	0	0	?	-1	-1%
CCOc1ccc(NC(=O)CN2CCN(CC(=O)Nc3cc(OC)cc(OC)c3)CC2)cc1	-81	.	-4	81*	0	-1%
Cc1cccc(N2CCN(C(=O)COc3ccc4c(C)cc(=O)oc4c3C)CC2)c1C	-71	-1	0	?	-1	4%
CCCC(=O)Nc1ccc2c(c1)Cc1ccccc1-2	-14	1	2	14	-2	.
CC(C)(C)OC(=O)N/N=C/c1cc(N=Nc2ccccc2)ccc1O	-32	1	.	32	-3	.
Cc1sc(NC(=O)CN2CCOCC2)nc1-c1ccc2c(c1)CCN2S(=O)(=O)c1ccccc1	-70	-1	0	?	-3	-2%
O=C(Nc1cccc(-c2csc(Nc3ccc(Cl)cc3)n2)c1)c1cccc(C(F)(F)F)c1	-110	-4	-1	110*	-4	2.1µM*
